From ChEMBL document CHEMBL4020790, “Quinazolinone derivatives as inhibitors of homologous recombinase RAD51” (Bioorg Med Chem Lett, 2017)
Calls of active or inactive are those of the source. The rule behind the calls is not given here.

Columns and labels:
[1] = target: T1, DNA repair protein RAD51 homolog 1 (Homo sapiens) (UniProt Q06609); experiment: Inhibition of RAD51 in human MDA-MB-231 cells assessed as reduction in DNA damage-induced RAD51 foci formation at 10 uM incubated for 16 hrs followed by 6-Gy gamma-irradiation measured after 6 hrs by immunofluoresent assay; type: cell-based
T1 sequence (whole entry): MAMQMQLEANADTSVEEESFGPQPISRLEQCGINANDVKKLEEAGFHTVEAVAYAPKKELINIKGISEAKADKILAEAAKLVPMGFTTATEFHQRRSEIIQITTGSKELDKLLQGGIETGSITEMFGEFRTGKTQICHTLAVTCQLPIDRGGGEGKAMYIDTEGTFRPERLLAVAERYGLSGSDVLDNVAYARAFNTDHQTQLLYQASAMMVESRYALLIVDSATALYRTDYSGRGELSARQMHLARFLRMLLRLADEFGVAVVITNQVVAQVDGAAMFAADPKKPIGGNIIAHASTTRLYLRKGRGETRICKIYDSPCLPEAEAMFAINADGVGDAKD
Summary of the method: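 MDA-MB-231 cells given 10 μM compound, then 6 Gy irradiation; RAD51 foci scored by immunofluorescence, with the read-out taken as the ratio of RAD51-positive to γH2AX-positive cells.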

MDA-MB-436 = experiment: Cytotoxicity against human MDA-MB-436 cells assessed as decrease in cell viability after 120 hrs by MTS assay; type: functional, cell-based; details: MDA-MB-436, 120 h
MCF-10A = experiment: Cytotoxicity against human MCF10A cells assessed as decrease in cell viability after 120 hrs by MTS assay; type: cell-based
BT-549 = experiment: Cytotoxicity against human BT549 cells assessed as decrease in cell viability after 120 hrs by MTS assay; type: functional, cell-based; details: BT-549, 120 h
MDA-MB-231 [2] = experiment: Cytotoxicity against human MDA-MB-231 cells assessed as decrease in cell viability at 10 uM in presence of 6-Gy gamma-irradiation measured up to 120 hrs by CellTiter96 AQueous one solution cell proliferation assay; type: functional, cell-based
Summary of the method: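 MDA-MB-231 cells given 10 μM compound with or without 6 Gy irradiation; proliferation followed over a 120 h time course and expressed as mean % proliferation from 3 independent experiments; area under the curve calculated from the proliferation data.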

SUM-159-PT = experiment: Cytotoxicity against human SUM159PT cells assessed as decrease in cell viability after 120 hrs by MTS assay; type: functional, cell-based
[3] = target: T1, DNA repair protein RAD51 homolog 1 (Homo sapiens); experiment: Binding affinity to recombinant human RAD51 at 100 uM by SPR method
MDA-MB-468 = experiment: Cytotoxicity against human MDA-MB-468 cells assessed as decrease in cell viability after 120 hrs by MTS assay; type: functional, cell-based; details: MDA-MB-468, 120 h
MDA-MB-231 [4] = experiment: Cytotoxicity against human MDA-MB-231 cells assessed as decrease in cell viability at 10 uM measured up to 120 hrs by CellTiter96 AQueous one solution cell proliferation assay; type: functional, cell-based
Summary of the method: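 MDA-MB-231 cells exposed to 10 μM compound with or without 6 Gy irradiation; proliferation followed over a 120 h time course and expressed as mean % proliferation from 3 independent experiments; area under the curve derived from the proliferation data.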

Hs-578T = experiment: Cytotoxicity against human Hs578T cells assessed as decrease in cell viability after 120 hrs by MTS assay; type: functional, cell-based
MDA-MB-231 [5] = experiment: Cytotoxicity against human MDA-MB-231 cells assessed as decrease in cell viability after 120 hrs by MTS assay; type: functional, cell-based; details: MDA-MB-231, 120 h
HCC1937 = experiment: Cytotoxicity against human HCC1937 cells assessed as decrease in cell viability after 120 hrs by MTS assay; type: functional, cell-based; details: HCC1937, 120 h

| Activity [3] | SMILES | inhibition [1] | IC50 (MDA-MB-436) [µM] | IC50 (MCF-10A) [µM] | IC50 (BT-549) [µM] | Activity (MDA-MB-231 [2]) | IC50 (SUM-159-PT) [µM] | IC50 (MDA-MB-468) [µM] | Activity (MDA-MB-231 [4]) | IC50 (Hs-578T) [µM] | IC50 (MDA-MB-231 [5]) [µM] | IC50 (HCC1937) [µM] |
| --- | --- | --- | --- | --- | --- | --- | --- | --- | --- | --- | --- | --- |
|  | O=c1c2ccccc2nc(/C=C/c2cccnc2)n1CC1CCCCC1 | Active |  |  |  |  |  |  |  |  |  |  |
| Active | O=c1c2ccccc2nc(/C=C/c2cccnc2)n1Cc1ccc(Cl)cc1 | Active | 4.1 | 48.3 | 6.4 | Active | 5.5 | 5.7 | inactive | 4.2 | 6.7 | 13.7 |
|  | O=c1c2ccccc2nc(/C=C/c2cccnc2)n1Cc1ccccc1 |  | 5.7 | 47.7 | 35.4 | Active | 84.1 | 10.2 |  | 9.6 | 11.1 | 89.1 |
